# Most compounds without a hit are left out; they make up all but 1.6% or so of the library.
# sEH inhibitor – inhibitors of human soluble epoxide hydrolase; P34913; recombinant human sEH enzymatic activity assay; hit rate 0.34% among 91,000; inhibition, % at 2 µM; in the data active means inhibition above about 80%
# Target sequence (P34913 whole entry, looked up): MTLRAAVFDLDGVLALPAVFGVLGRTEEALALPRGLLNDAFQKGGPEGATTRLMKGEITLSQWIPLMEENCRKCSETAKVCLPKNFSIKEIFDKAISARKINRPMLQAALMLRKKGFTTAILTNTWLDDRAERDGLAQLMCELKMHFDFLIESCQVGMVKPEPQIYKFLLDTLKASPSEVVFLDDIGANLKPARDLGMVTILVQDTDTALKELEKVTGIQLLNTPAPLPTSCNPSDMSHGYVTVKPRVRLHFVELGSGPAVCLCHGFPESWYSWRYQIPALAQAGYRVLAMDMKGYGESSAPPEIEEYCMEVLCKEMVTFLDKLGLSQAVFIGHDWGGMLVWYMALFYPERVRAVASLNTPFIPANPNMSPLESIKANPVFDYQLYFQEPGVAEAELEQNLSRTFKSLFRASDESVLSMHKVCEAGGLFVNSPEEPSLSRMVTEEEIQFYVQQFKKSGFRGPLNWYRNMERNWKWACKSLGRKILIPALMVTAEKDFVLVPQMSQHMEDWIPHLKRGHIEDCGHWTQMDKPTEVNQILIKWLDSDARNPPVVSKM
# CD11b adhes inh – CD11b/CD18-fibrinogen binding inhibition; hit rate 0.54% among 93,000; inhibition, % at 10 µM; K562 CD11b/CD18 adhesion to fibrinogen, ATPlite luminescence; Mn2+ added to activate the integrin; P05107+P11215;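 active means primary inhibition of 50% or more at 10 µM, then 40% or more on retest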
# Smad3 inh – blocks human Smad3 binding to FoxH1 peptide | P84022 | TR-FRET Smad3/Dy647-FoxH1 peptide binding, europium anti-His | inhibition, % at 25 µM | hit rate 0.29% among 88,000;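 active means compounds that reduce the energy-transfer binding signal between the protein and its labelled peptide by more than half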;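 further: 0% = Smad3 plus labelled peptide maximal FRET and 100% = peptide-only background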
# sEH activator – activators of human soluble epoxide hydrolase; P34913; purified human sEH enzymatic activity, activator screen; activation, % at 2 µM; hit rate 0.04% among 91,000; AID 717; in the data active means activation above about 37%
# CD11b adhes enh – CD11b/CD18-fibrinogen binding enhancement. hit rate 0.07% among 93,000. AID 1499. activation, % at 10 µM. K562 CD11b/CD18 adhesion to fibrinogen, ATPlite luminescence. P05107+P11215;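 active means 10 µM primary screen giving 50% or more activity, confirmed by 40% or more on retest at that dose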
# Rev-RRE block – inhibitors of HIV-1 Rev-RRE RNA interaction | P05866 | Rev peptide-RRE RNA binding, FRET | inhibition, % at 8 µM | hit rate 0.79% among 97,000 | AID 704;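 active means inhibition above the screen-wide mean plus 3 SD, cut at about 35% in these data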;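 further: 0% = median DMSO wells and 100% = median Neomycin B control wells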
#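 Material: labelled RRE RNA duplex and labelled Rev peptide / Buffer or medium: HEPES pH 7.5 salt buffer with EDTA / Compound dosing: single point, 8 µM final nominal compound concentration / Benchmarks: DMSO low control, neomycin B high control / Timing: 5 min preincubation and 15 min binding, 25 °C / Technique: FRET fluorescence readout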
# * marks the source's active call; other numbers are inactive results; nt = no result given; [ ] = remark or other dose.
SMILES,sEH inhibitor,CD11b adhes inh,Smad3 inh,sEH activator,CD11b adhes enh,Rev-RRE block
COc1cc(-c2[o+]c3cc(O)cc(O)c3cc2O)cc(O)c1O,nt,nt,6,nt,nt,nt
O=C1C2C(C(=O)N1/N=C/c1cc(Br)cc([N+](=O)[O-])c1O)C1C=CC2C12CC2 (configuration not stated),1,66*,nt,-1,-5,4
O=S(=O)(c1ccc(Br)cc1)N1CCN(S(=O)(=O)c2ccc(Br)cc2)CC1,nt,nt,-2,nt,nt,nt
O=c1[nH]c2cc3c(cc2cc1CN(CCc1ccccc1)Cc1nnnn1CC1CCCO1)OCO3 (configuration not stated),7,-2,-12,-8,2,41*
CS(=O)(=O)N1CCCC(C(=O)N2CCc3ccccc3C2)C1 (configuration not stated),-3,-1,nt,2,1,2
CCOC(=O)N1CCC(NC(=O)CC(NS(=O)(=O)c2ccc(Cl)cc2)c2ccco2)CC1 (configuration not stated),nt,-19,-3,nt,6,nt
COc1ccc(N=C2S/C(=C\c3ccc(N4CCOCC4)o3)C(=O)N2CCc2c[nH]c3ccccc23)cc1,12,nt,nt,-10,nt,131*[fluorescence artefact?]
COC(=O)Cc1ccc(NC(=O)c2ccc(C(C)(C)C)cc2)cc1,-4,59*,5,3,-8,5
Cc1cc(-c2ccco2)n2c(nc3ccccc32)c1C#N,2,nt,nt,-3,nt,47*
CCOC(=O)c1c(-c2ccccc2)oc2cc(CN(C)C)c(O)c(CN(C)C)c12,0,nt,9,3,nt,58*
CC1Oc2ccccc2C=C1/C=C1/SC(N2CCOCC2)=NC1=O (configuration not stated),-6,nt,nt,6,nt,37*
O=C(Nc1ccc(Cl)c(C(F)(F)F)c1)NC1CC2CCCC(C1)N2C1CC1 (configuration not stated),79,nt,11,-80,nt,3
CCSc1nnc(NC(=O)c2cccs2)s1,nt,2,6,nt,-6,nt
Cc1ccc(S(=O)(=O)Oc2cc(S(=O)(=O)O)cc3cc(S(=O)(=O)O)cc(N)c23)cc1,nt,nt,6,nt,nt,nt
O=C(O)c1ccccc1C1=Nc2ccc(O)cc2Oc2cc(O)ccc21,3,-18,-9,-3,-1,78*
O=C(Nc1ccc2c(c1)nc1n2CCN(Cc2ccccc2)C1)NC1CCCCC1,91*,-5,0,-91,-1,5
N#Cc1c(NC(=O)c2ccccc2Cl)n(Cc2ccccc2)c2nc3ccccc3nc12,nt,100*,nt,nt,-6,nt
O=C(Nc1ncc(Br)s1)C(Cc1ccccc1)n1cccc1 (configuration not stated),7,79*,13,-8,-7,2
O=C(NCc1ccco1)c1ccccc1NS(=O)(=O)c1cccs1,-6,-12,3,3,3,7
Cc1cc(C2C(C#N)=C(N)Oc3n[nH]c(C)c32)c(C)s1 (configuration not stated),11,nt,2,-10,nt,3
COc1ccc(C2C=C(c3ccccc3)Nc3ncnn32)cc1 (configuration not stated),-6,31,-7,6,0,45*
Cc1ccc2nc(N3CCN(S(=O)(=O)c4ccc5c(c4)OCCO5)CC3)c(C#N)cc2c1,-3,nt,-4,2,nt,9
C(=N\Nc1nnc2c(n1)[nH]c1ccccc12)/c1cccnc1,nt,nt,18,nt,nt,nt
N#CC1=C(N)SC(N)=C(C#N)C1CCC1CCCCC1,4,101*,12,-6,-10,68*
CN(C)C=Nc1nonc1-c1ncn[nH]1,9,-15,7,-11,-4,5
SMILES,sEH inhibitor,CD11b adhes inh,Smad3 inh,sEH activator,CD11b adhes enh,Rev-RRE block
CC(C)Cc1csc(NC(=O)c2ccc(Cl)cc2)c1C(=O)O,nt,100*,nt,nt,-7,nt
O=c1c2cccnc2[nH]c(=S)n1CCCN1CCN(c2ccc(F)cc2)CC1,-17,-38,8,16,4,3
NCCSS(=O)(=O)CCN,nt,nt,62*,nt,nt,nt
CC1Cc2nc(SCC(=O)Nc3nc4ccccc4s3)n(C)c(=O)c2S1 (configuration not stated),nt,36,-2,nt,-5,6
O=C1c2ccccc2C(=O)c2c(Nc3ccc4c5c(cccc35)C(=O)c3ccccc3-4)cccc21,nt,nt,83*,nt,nt,nt
CS(=O)(=O)N(Cc1ccc(C(=O)NCCSCc2ccco2)cc1)c1ccccc1,81*,-28,14,-81,0,4
CC1(C)S[C@H]2[C@H](NC(=O)Cc3ccccc3)C(=O)N2[C@@H]1C(=O)O,nt,nt,-1,nt,nt,nt

# High-throughput results as filed in PubChem BioAssay.
